Each structure is given as a SMILES string. Calls of active or inactive are those of the source. The calls are words filed in the database; no cut-off is given here.

By EC50 is commonly meant the concentration at which the effect is half-maximal. A lower EC50 goes with higher potency in that assay. By IC50 is commonly meant the concentration that gives 50% inhibition. Higher therefore signals weaker potency.

For assay [1], the system named is Canis familiaris. The assay can be described thus: Percent change heart rate after intravenous administration in anesthetized dogs at 0.3 mg/kg (NC<10%). The class given is functional, Canis lupus familiaris. The procedure, abridged:
(§1)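 Anesthetized dogs, drug given intravenously at the stated dose. Percent change recorded in LV dP/dt (contractile force), heart rate and mean arterial pressure. Mean of at least four determinations; LV dP/dt ranges within ±10%.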

Assay [2] deals with Canis familiaris. Nature of the assay: (§2) Percent change in mean arterial blood pressure after intravenous administration in anesthetized dogs at 1.0 mg/kg. The assay is classed as functional, Canis lupus familiaris. The procedure, abridged:
as §1

Assay [3] is filed under the species Canis familiaris. The assay can be described thus: In vitro vascular relaxation in canine mesenteric veins precontracted with phenylephrine. To be noted: Canis lupus familiaris, Mesenteric vein. The class given is functional. Put shortly:
(§3)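 Isolated vessels in warm PSS. Arteries constricted with prostaglandin F2α, veins with phenylephrine. Cumulative drug challenges, each added after relaxation plateaued. Delta force is expressed as % of agonist actual force (total minus basal) and as % of maximal relaxation. EC50 is found by linear interpolation between the points bracketing 50% relaxation. Afterwards tissues were rinsed every 10 min, reconstricted, and challenged with acetylcholine (arteries) or thrombin (veins).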

Assay [4] relates to Canis familiaris. The assay can be described thus: Percent change in heart rate after intravenous administration in anesthetized dogs at 3.0 mg/kg (NC<10%). The assay is classed as functional, Canis lupus familiaris. Put shortly:
as §1

The nature of assay [5]: Inhibition of crude cGMP phosphodiesterase from canine thoracic aorta (NR = no effect at 100 ug). The assay is classed as tissue-based, Canis lupus familiaris. Put shortly: (§4)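 Crude PDEs from canine tissue homogenates: cAMP enzyme from cardiac tissue, cGMP enzyme from thoracic aorta. Value is drug concentration (μM) causing 50% inhibition. Mean of at least three determinations, ranges within ±10%.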

In assay [6] the test system is Canis familiaris. The assay can be described thus: (§5) Percent change in left ventricle contractile force in anesthetized dogs after intravenous administration at 0.3 mg/kg. The assay is classed as functional, Canis lupus familiaris, Heart left ventricle. Put shortly:
as §1

In assay [7] the test system is Canis familiaris. The assay can be described thus: Percent change in mean arterial blood pressure after intravenous administration in anesthetized dogs at 3.0 mg/kg. The assay is classed as functional, Canis lupus familiaris. Put shortly: as §1
The test system of assay [8] is Canis familiaris. Nature of the assay: Percent change in left ventricle contractile force in anesthetized dogs after intravenous administration at 3.0 mg/kg. The class given is functional, Canis lupus familiaris, Heart left ventricle. The procedure, abridged:
as §1

Assay [9] is described as follows: Inhibition of crude cAMP phosphodiesterase from canine […] (NR = no effect at 100 ug). Details: species or system Canis lupus familiaris. Put shortly:
as §4

Assay [10] is filed under the species Mustela putorius furo. Nature of the assay: In vitro increase in contractile force in ferret papillary muscle strips (NR = not reached at 100 ug). The assay is classed as functional, tissue-based. The settings on record: Muscle tissue. The procedure, abridged: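 Ferret papillary muscle contractile force measured in vitro; value is drug concentration (μM) giving a 20% rise in contractile force. Inotropic effect also tested with 1 μM propranolol coadministered. Mean of at least two determinations, ranges within ±10%.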

For assay [11], the system named is Canis familiaris. Nature of the assay: (§6) Percent change in left ventricle contractile force in anesthetized dogs after intravenous administration at 1.0 mg/kg. The class given is functional, Canis lupus familiaris, Heart left ventricle. Put shortly:
as §1

For assay [12], the system named is Canis familiaris. The assay can be described thus: (§7) Percent change in mean arterial blood pressure after intravenous administration in anesthetized dogs at 0.3 mg/kg. The class given is functional, Canis lupus familiaris. The procedure, abridged: as §1
Assay [13] deals with Canis familiaris. Nature of the assay: Percent change heart rate after intravenous administration in anesthetized dogs at 1.0 mg/kg. The class given is functional, Canis lupus familiaris. The procedure, abridged: as §1
The species entered for assay [14] is Canis familiaris. The assay can be described thus: In vitro vascular relaxation in canine coronary arteries precontracted with prostaglandin F2alpha. The class given is functional. To be noted: Canis lupus familiaris. Put shortly:
as §3

Assay [15] relates to Canis familiaris. The assay can be described thus: Percent change in left ventricle contractile force in anesthetized dogs after intravenous administration at 0.1 mg/kg. The assay is classed as functional, Canis lupus familiaris, Heart left ventricle.
Assay [16] can be described thus: Inhibition of crude cAMP phosphodiesterase from canine […]. Details: species or system Canis lupus familiaris. The procedure, abridged: (§8)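 Crude homogenates: cAMP PDE from canine cardiac tissue, cGMP PDE from canine thoracic aorta. Value is drug concentration (μM) giving 50% inhibition. Mean of at least three determinations, ranges within ±10%.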
In assay [17] the test system is Canis familiaris. The description is as §5. The class given is functional, Canis lupus familiaris, Heart left ventricle. The source holds these as a separate data set.
In assay [18] the test system is Canis familiaris. Described as §2. The class given is functional, Canis lupus familiaris. This is another data set of the same source.
Assay [19] has as its system Canis familiaris. The assay can be described thus: Percent change in heart rate after intravenous administration in anesthetized dogs at 1.0 mg/kg. The class given is functional, Canis lupus familiaris.
For assay [20], the system named is Canis familiaris. The assay can be described thus: Percent change in mean arterial blood pressure after intravenous administration in anesthetized dogs at 0.1 mg/kg. The class given is functional, Canis lupus familiaris.
The subject of assay [21] is Canis familiaris. The description is as §7. The assay is classed as functional, Canis lupus familiaris. The source holds these as a separate data set.
Assay [22] relates to Canis familiaris. The assay can be described thus: Percent change in heart rate after intravenous administration in anesthetized dogs at 0.1 mg/kg (NC<10%). The assay is classed as functional, organism-based. Details: dose 0.1 mg/kg. To be noted: Canis lupus familiaris.
Assay [23] is described as follows: Inhibition of crude cGMP phosphodiesterase from canine thoracic aorta. The assay is classed as tissue-based, Canis lupus familiaris. Put shortly: as §8
The test system of assay [24] is Canis familiaris. Nature of the assay: Percent change in heart rate after intravenous administration in anesthetized dogs at 0.3 mg/kg. The assay is classed as functional, Canis lupus familiaris.
The subject of assay [25] is Canis familiaris. Described as §6. The class given is functional, Canis lupus familiaris, Heart left ventricle. This is another data set of the same source.
A short description of assay [26]: In vitro increase in contractile force in ferret papillary muscle strips. The assay is classed as functional, Mustela putorius furo, Muscle tissue. Put shortly: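 Ferret papillary muscle; value is drug concentration (μM) giving a 20% rise in contractile force. Mean of at least two determinations, ranges within ±10%. Inotropic effect also tested with 1 μM propranolol co-administered. NR means not reached at 100 μM.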

In the case of `O=[N+]([O-])OCC(CO[N+](=O)[O-])O[N+](=O)[O-]` [NITROGLYCERIN], the Delta in assay [1] was <10%; in assay [2], -30%; in assay [4], <10%; in assay [6] it was -9%; in assay [7], -39%; in [8] it was -17%. The Delta in assay [11] is given as -14%; in [12], -20%; in assay [13], <10%. In addition, the EC50 in assay [3] turned out to be 0.007 µM; in assay [14], 0.01 µM. Moreover, the IC50 result in assay [5] and in assay [9] was “Not Active” throughout. Moreover, the CFC20 entry in [10] is “inactive”.
As for `CCc1ncc2c(O)nc3cccnc3n12`, the Delta in assay [15] was 31%; in assay [17] it was 40%; in assay [18], -40%; in [19], 50%; in assay [20], -17%; in assay [21], -25%. Also, the results for the Delta in assay [22], in assay [24] and in assay [25] were <10% change from control, 30% and 76%, respectively. For the same molecule, the IC50 in [16] was 1 µM; in assay [23], 7 µM. In addition, the EC50 came out at 0.5 µM in [3] and 0.3 µM in assay [14]. This molecule yielded a CFC20 in assay [26] of 0.1 µM.

Values taken from ChEMBL document CHEMBL1125195, “Novel compounds possessing potent cAMP and cGMP phosphodiesterase inhibitory activity. Synthesis and cardiovascular effects of a series of imidazo[1,2-a]quinoxalinones and imidazo[1,5-a]quinoxalinones and their aza analogues” (J Med Chem, 1991).
